Data on 14 molecules can be found in ChEMBL document CHEMBL4428066, “Small Molecule Reversible Inhibitors of Bruton's Tyrosine Kinase (BTK): Structure-Activity Relationships Leading to the Identification of 7-(2-Hydroxypropan-2-yl)-4-[2-methyl-3-(4-oxo-3,4-dihydroquinazolin-3-yl)phenyl]-9H-carbazole-1-carboxamide (BMS-935177)” (J Med Chem, 2016).

A short description of data set [1]: Cmax in Balb/C mouse at 10 mg/kg, po. Type of data set: ADME, organism-based. The arrangement: dose 10 mg/kg, route oral. To be noted: in vivo. An outline of the steps:
(§1)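 Male Balb/C mice dosed orally once at 10 mg/kg in PEG300/TPGS/ethanol (90/5/5 v/v/v).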

For data set [2], the target named is T1, Tyrosine-protein kinase BTK (Homo sapiens, UniProt Q06187). Put plainly: Inhibition of BTK in human RamosB cells assessed as suppression of BCR/anti-IgM stimulated calcium flux pre-incubated for 1 hr followed by BCR/anti-IgM stimulation. The data set is classed as cell-based.
T1 sequence (Q06187 whole entry): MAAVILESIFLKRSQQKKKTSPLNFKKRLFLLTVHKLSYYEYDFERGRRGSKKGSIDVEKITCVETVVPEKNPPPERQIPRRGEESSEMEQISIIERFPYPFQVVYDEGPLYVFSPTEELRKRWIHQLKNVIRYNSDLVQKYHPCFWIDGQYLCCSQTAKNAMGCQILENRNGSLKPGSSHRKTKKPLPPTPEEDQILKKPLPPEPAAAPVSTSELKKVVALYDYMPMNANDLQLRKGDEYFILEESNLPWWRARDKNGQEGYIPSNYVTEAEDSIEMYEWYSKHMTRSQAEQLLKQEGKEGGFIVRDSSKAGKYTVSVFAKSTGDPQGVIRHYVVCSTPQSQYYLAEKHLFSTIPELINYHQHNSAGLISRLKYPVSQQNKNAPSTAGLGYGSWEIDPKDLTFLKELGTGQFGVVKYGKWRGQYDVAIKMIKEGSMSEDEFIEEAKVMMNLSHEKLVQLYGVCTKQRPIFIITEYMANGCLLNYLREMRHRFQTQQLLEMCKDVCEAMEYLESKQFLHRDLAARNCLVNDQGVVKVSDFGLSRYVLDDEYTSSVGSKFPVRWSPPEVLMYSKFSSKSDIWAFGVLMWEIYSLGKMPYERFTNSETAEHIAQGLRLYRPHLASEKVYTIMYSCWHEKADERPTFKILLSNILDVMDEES
The species named for a further data set is Homo sapiens. Put plainly: Selectivity ratio of IC50 for GST-tagged human recombinant LCK using FITC-AHAEGIYLFKKK-NH2 as substrate to IC50 for His-tagged full length human recombinant BTK expressed in baculovirus. A digest of the protocol: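 Fold selectivity is the LCK enzyme IC50 divided by the BTK enzyme IC50. The footnotes give each IC50 as the mean of three (or at least three) determinations, with some as single determinations.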

A short description of data set [3]: AUC (0 to 24 hrs) in Balb/C mouse at 10 mg/kg, po. The data set is classed as ADME, organism-based. Also on record: time < 24 hr, dose 10 mg/kg, route oral. To be noted: in vivo. An outline of the steps:
as §1

In data set [4] the target is T1, Tyrosine-protein kinase BTK. Put plainly: Inhibition of His-tagged full length human recombinant BTK expressed in baculovirus using fluoresceinated peptide substrate after 60 mins by fluorescent electrophoretic separation.
The nature of data set [5]: Stability in mouse liver microsomes. The data set is classed as ADME, Microsome.
The next data set concerns Mus musculus. Put plainly: Decrease in anti-KLH IgM titers in chronic Balb/C mouse KLH antibody response model at 30 mg/kg, po administered through oral gavage after 14 days by ELISA. Type of data set: functional, organism-based. To be noted: in the assay text read “IgG” for “IgM”. An outline of the steps: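 Chronic KLH challenge model in mice with compound given by mouth. Anti-KLH IgM appears in the first week after challenge. Switching to IgG anti-KLH is evident by day 14.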

Data set [6] can be described thus: Toxicity in mouse administered orally as multiple day dosing schedule. To be noted: in vivo, po.
A short description of data set [7]: Permeability of the compound at pH 7 by PAMPA. The data set is classed as ADME. To be noted: for Papp: read-out: permeability.
A short description of data set [8]: Drug metabolism in human liver microsomes assessed as bis-aniline metabolite formation. The data set is classed as ADME, Microsome. A digest of the protocol: (§2)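 Compounds were incubated with human or rat liver microsomes. Metabolites were profiled for hydrolysis to the aniline and, where applicable, for N-dealkylation giving the bis-aniline.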
Data set [9] can be described thus: Drug metabolism in human liver microsomes assessed as aniline metabolite formation. The data set is classed as ADME, Microsome. A digest of the protocol: as §2
Data set [10] can be described thus: Drug metabolism in rat liver microsomes assessed as aniline metabolite formation. Type of data set: ADME, Microsome. A digest of the protocol:
as §2

The nature of data set [11]: Drug metabolism in rat liver microsomes assessed as bis-aniline metabolite formation. The data set is classed as ADME, Microsome. An outline of the steps: as §2

pIC50: −log10 of the molar value. Active and inactive are the calls of the source. The calls are words filed in the database; no cut-off is given here.

For the molecule `Cc1c(-c2ccc(C(N)=O)c3[nH]c4cc(C(=O)N5CCN(C)CC5)ccc4c23)cccc1N1Cc2ccccc2C1=O`, the concentration in data set [1] peaked (Cmax) at 0.178 µM. For the same molecule, the pIC50 in data set [2] was 6.62; in [4], 8.30. Further, the Ratio IC50 in the data set listed under Homo sapiens amounted to 14. Besides, the AUC(0-t) at 24 h in data set [3] amounted to 0.3 µM·h.

As for `Cc1c(-c2ccc(C(N)=O)c3[nH]c4cc(C(C)(C)O)ccc4c23)cccc1N1Cc2ccc(F)cc2C1=O`, the maximum concentration (Cmax) in [1] came to 4.41 µM. Moreover, the Stability entry in data set [5] was “Stable”. Moreover, the pIC50 in data set [2] is 7.32; in [4] it was 8.70. For the same molecule, the outcome in the data set with Mus musculus was inactive. Further, the Ratio IC50 in the data set filed under Homo sapiens came out at 48. This molecule also displayed an AUC(0-t) at 24 h in data set [3] of 41 µM·h.

In [1], `Cc1c(-c2ccc(C(N)=O)c3[nH]c4cc(C(C)(C)O)ccc4c23)cccc1-n1cnc2cccc(F)c2c1=O` had a Cmax of 6.74 µM. The pIC50 in data set [2] is 7.74; in data set [4], 8.30. In the data set filed under Homo sapiens, the Ratio IC50 came out at 61. The molecule also displayed an AUC(0-t) at 24 h in [3] of 58 µM·h.

Molecule `CC(C)(O)c1ccc2c(c1)[nH]c1c(C(N)=O)ccc(-c3cccc(-n4cnc5ccccc5c4=O)c3F)c12` showed a Cmax in [1] of 2.1 µM. This molecule also displayed an AUC(0-t) at 24 h in data set [3] of 19 µM·h.

For `Cc1c(-c2ccc(C(N)=O)c3[nH]c4cc(C(C)(C)O)ccc4c23)cccc1N1Cc2ccccc2C1=O`, the pIC50 in data set [2] is 6.81; in data set [4], 8.30. Further, the Ratio IC50 in the data set listed under Homo sapiens was determined as 25.

Turning to `Cc1c(-c2ccc(C(N)=O)c3[nH]c4cc(C(C)(C)O)ccc4c23)cccc1-n1ccc2ccccc2c1=O`, the pIC50 in data set [2] is 6.84; in [4], 8.30. The Ratio IC50 in the data set listed under Homo sapiens is 44.

Turning to `Cc1c(NC(=O)c2ccc(F)cc2)cccc1-c1ccc(C(N)=O)c2[nH]c3cc(NC(C)C)ccc3c12`, the Cmax in [1] is 7.96 µM. Also, in data set [6], the Activity result was “Toxic”. For the same molecule, in data set [7], the permeability result is recorded as “Impermeable”. In addition, the Ratio IC50 in the data set filed under Homo sapiens was 61. The molecule also registered an AUC(0-t) at 24 h in [3] of 36 µM·h. Besides, the Drug metabolism entry in data set [8], in data set [9], in data set [10] and in data set [11] was “Metabolite_Detected” in each case. The pIC50 in data set [4] is 7.96.

The molecule `Cc1c(NC(=O)c2ccc(F)cc2)cccc1-c1ccc(C(N)=O)c2[nH]c3cc(C(=O)N4CCN(C)CC4)ccc3c12` had a Cmax in data set [1] of 0.09 µM. Further, the Papp in data set [7] was 14.7 ×10⁻⁶ cm/s. Moreover, the Ratio IC50 in the data set filed under Homo sapiens worked out at 15. This molecule registered an AUC(0-t) at 24 h in [3] of 0.4 µM·h. The pIC50 in [4] is 8.30.

`Cc1c(-c2ccc(C(N)=O)c3[nH]c4cc(C(C)(C)O)ccc4c23)cccc1-n1cnc2c(F)cccc2c1=O` showed a Cmax in data set [1] of 6.85 µM. For the same molecule, the values for the pIC50 in data set [2] and in data set [4] were 7.47 and 8.70, respectively. The Ratio IC50 in the data set filed under Homo sapiens was 88. The molecule further displayed an AUC(0-t) at 24 h in data set [3] of 63 µM·h.

As for `Cc1c(-c2ccc(C(N)=O)c3[nH]c4cc(C(C)(C)O)ccc4c23)cccc1-n1cnc2ccc(F)cc2c1=O`, the Cmax in data set [1] was 9.77 µM. In addition, the values for the pIC50 in [2] and in data set [4] were 7.40 and 8.15, respectively. In the data set listed under Homo sapiens, the Ratio IC50 came to 52. The AUC(0-t) at 24 h in data set [3] is 113 µM·h.

In the case of `Cc1c(-c2ccc(C(N)=O)c3[nH]c4cc(C(C)(C)O)ccc4c23)cccc1N1CCc2ccccc2C1=O`, the pIC50 in data set [2] was 7.59; in data set [4] it was 8.52. For the same molecule, in the data set listed under Homo sapiens, the Ratio IC50 is 33.

In data set [1], `Cc1c(NC(=O)c2ccc(F)cn2)cccc1-c1ccc(C(N)=O)c2[nH]c3cc(C(=O)N4CCN(C)CC4)ccc3c12` gave a Cmax of 1.57 µM. Besides, in data set [7], the Papp is 58.7 ×10⁻⁶ cm/s. In addition, the Ratio IC50 in the data set listed under Homo sapiens is 9. This molecule showed an AUC(0-t) at 24 h in data set [3] of 5 µM·h. Moreover, the Drug metabolism entry in data set [9] and in data set [10] was “Metabolite_Detected” in each case. Further, the pIC50 in data set [4] is 8.05.

On to `Cc1c(-c2ccc(C(N)=O)c3[nH]c4cc(C(C)(C)O)ccc4c23)cccc1-n1cnc2cc(F)ccc2c1=O`, for which the concentration in data set [1] peaked (Cmax) at 8.06 µM. For the same molecule, the pIC50 in data set [2] was 7.62; in [4], 8.70. In addition, the Ratio IC50 in the data set filed under Homo sapiens is 89. Further, the AUC(0-t) at 24 h in data set [3] came to 120 µM·h.

For `Cc1c(-c2ccc(C(N)=O)c3[nH]c4cc(CO)ccc4c23)cccc1-n1cnc2ccccc2c1=O`, in data set [1], the Cmax was determined as 4.65 µM. Also, the pIC50 in data set [2] is 7.66; in data set [4], 8.52. Moreover, the Ratio IC50 in the data set listed under Homo sapiens was 146. Further, the AUC(0-t) at 24 h in data set [3] worked out at 14 µM·h.
